Data published in ChEMBL document CHEMBL3526053, “Species-dependent uptake of glycylsarcosine but not oseltamivir in Pichia pastoris expressing the rat, mouse, and human intestinal peptide transporter PEPT1” (Drug Metab Dispos, 2012).

Tests used:
Type in all cases: ADME
[1] = target: T1, Solute carrier family 15 member 1 (Homo sapiens, UniProt P46059); experiment: Drug uptake in Pichia pastoris GS115 expressing human recombinant PEPT1 at 5 uM after 30s by dual-channel liquid scintillation counting analysis in presence of cephapirin relative to control; conditions: 0.5 min
T1 sequence (P46059 whole entry): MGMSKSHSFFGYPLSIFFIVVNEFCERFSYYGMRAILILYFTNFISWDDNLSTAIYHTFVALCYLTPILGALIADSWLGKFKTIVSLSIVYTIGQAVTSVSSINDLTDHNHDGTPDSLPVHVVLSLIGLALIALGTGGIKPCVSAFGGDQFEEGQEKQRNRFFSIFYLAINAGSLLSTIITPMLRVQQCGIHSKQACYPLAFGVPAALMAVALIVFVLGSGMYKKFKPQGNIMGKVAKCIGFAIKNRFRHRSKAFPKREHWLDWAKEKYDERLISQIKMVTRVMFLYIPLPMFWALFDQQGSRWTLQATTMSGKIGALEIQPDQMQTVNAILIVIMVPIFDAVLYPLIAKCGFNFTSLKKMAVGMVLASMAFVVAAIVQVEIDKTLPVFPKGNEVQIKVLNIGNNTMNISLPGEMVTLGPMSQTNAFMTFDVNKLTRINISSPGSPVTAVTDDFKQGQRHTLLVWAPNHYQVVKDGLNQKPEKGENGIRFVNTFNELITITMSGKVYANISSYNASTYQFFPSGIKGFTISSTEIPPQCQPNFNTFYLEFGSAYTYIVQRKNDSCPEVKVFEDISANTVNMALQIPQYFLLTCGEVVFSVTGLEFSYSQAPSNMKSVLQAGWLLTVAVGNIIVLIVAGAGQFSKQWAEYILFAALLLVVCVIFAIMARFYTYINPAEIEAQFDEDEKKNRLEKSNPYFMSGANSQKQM
In short: (§1)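 [3H]GlySar 5.0 µM final, 30-s uptake at 24°C in 100 mM potassium phosphate pH 6.5, with or without a potential inhibitor at 10 mM. Cells are methanol-induced transformants. Values are vector-subtracted and expressed as percent of buffer control. Mean ± SE (n=3). ANOVA with Dunnett's test.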

[2] = target: T1, Solute carrier family 15 member 1; experiment: Drug uptake in Pichia pastoris GS115 expressing human recombinant PEPT1 at 5 uM after 30s by dual-channel liquid scintillation counting analysis in presence of acyclovir relative to control; conditions: 0.5 min; in short: as §1
[3] = target: T2, Solute carrier family 15 member 1 (Rattus norvegicus, UniProt P51574); experiment: Drug uptake in Pichia pastoris GS115 expressing rat recombinant PEPT1 at 5 uM after 30s by dual-channel liquid scintillation counting analysis in presence of SITS relative to control; conditions: in vivo, 0.5 min; in short: as §1
T2 sequence (P51574 whole entry): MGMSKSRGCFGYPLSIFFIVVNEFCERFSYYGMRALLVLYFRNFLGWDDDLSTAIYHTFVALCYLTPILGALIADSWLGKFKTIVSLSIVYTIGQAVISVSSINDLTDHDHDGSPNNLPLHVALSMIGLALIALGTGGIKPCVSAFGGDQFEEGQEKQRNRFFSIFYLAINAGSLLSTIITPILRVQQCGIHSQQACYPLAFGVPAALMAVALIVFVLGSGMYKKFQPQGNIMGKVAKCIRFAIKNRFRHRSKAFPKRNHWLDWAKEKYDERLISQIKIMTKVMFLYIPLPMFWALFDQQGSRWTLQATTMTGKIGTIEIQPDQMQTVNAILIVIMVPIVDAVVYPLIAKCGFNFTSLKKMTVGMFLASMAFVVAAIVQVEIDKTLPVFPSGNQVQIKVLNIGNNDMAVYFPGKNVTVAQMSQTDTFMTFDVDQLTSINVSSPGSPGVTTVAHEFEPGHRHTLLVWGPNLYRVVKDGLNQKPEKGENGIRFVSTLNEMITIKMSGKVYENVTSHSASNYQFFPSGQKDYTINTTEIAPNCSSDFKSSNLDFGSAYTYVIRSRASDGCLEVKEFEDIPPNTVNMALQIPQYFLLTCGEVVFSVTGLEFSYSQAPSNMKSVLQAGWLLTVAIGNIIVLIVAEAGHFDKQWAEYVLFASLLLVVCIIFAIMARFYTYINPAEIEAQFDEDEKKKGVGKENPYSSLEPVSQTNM

[4] = target: T3, Solute carrier family 15 member 1 (Mus musculus, UniProt Q9JIP7); experiment: Drug uptake in Pichia pastoris GS115 expressing mouse recombinant PEPT1 at 5 uM after 30s by dual-channel liquid scintillation counting analysis in presence of cephalothin relative to control; conditions: 0.5 min; in short: as §1
T3 sequence (Q9JIP7 whole entry): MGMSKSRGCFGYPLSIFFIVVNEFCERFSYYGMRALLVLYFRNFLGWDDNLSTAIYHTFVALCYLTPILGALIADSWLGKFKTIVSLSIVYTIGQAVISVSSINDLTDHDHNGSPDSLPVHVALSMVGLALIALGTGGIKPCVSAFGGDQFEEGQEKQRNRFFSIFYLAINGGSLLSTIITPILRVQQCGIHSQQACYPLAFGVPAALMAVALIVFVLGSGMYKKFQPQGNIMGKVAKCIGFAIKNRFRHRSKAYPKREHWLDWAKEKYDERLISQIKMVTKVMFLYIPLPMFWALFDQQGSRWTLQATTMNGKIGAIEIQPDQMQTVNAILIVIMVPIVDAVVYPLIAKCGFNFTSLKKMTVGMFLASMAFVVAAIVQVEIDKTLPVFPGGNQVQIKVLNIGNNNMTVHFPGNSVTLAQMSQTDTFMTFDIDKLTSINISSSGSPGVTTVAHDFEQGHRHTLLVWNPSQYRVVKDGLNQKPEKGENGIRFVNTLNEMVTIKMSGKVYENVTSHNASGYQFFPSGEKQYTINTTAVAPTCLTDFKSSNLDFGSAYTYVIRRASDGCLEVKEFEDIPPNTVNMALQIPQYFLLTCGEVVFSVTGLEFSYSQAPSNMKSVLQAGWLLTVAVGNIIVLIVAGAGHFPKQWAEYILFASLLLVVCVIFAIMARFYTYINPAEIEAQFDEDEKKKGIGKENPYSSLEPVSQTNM

PEPT1 [5] = target: T4, PEPT1 (Rattus norvegicus, UniProt P51574); experiment: Drug uptake in Pichia pastoris GS115 expressing rat recombinant PEPT1 at 5 uM after 30 mins by dual-channel liquid scintillation counting analysis relative to vector control; conditions: read-out: FC
T4 sequence (P51574 whole entry): T2 sequence (P51574 whole entry)
In short: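 5.0 µM radiolabelled substrate ([3H]GlySar or [14C]oseltamivir) is incubated 30 min at 24°C with induced transformants in 100 mM potassium phosphate pH 6.5. Cell-associated radioactivity is counted by scintillation after standing 24 h and normalised to OD600. Results are compared with pPIC3.5K vector-alone cells. Mean ± SE (n=6).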

[6] = target: T1, Solute carrier family 15 member 1; experiment: Drug uptake in Pichia pastoris GS115 expressing human recombinant PEPT1 at 5 uM after 30s by dual-channel liquid scintillation counting analysis in presence of GlyPro relative to control; conditions: 0.5 min; in short: as §1
PEPT1 [7] = target: T5, PEPT1 (Mus musculus, UniProt Q9JIP7); experiment: Drug uptake in Pichia pastoris GS115 expressing mouse recombinant PEPT1 at 5 uM after 30s by dual-channel liquid scintillation counting analysis relative to vector control; conditions: read-out: FC
T5 sequence (Q9JIP7 whole entry): T3 sequence (Q9JIP7 whole entry)
In short: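 5.0 µM radiolabelled substrate uptake for 30 s at 24°C in pH 6.5 phosphate buffer by induced transformants. Radioactivity is counted by liquid scintillation and normalised to OD600. Results are compared with pPIC3.5K vector-alone cells. Mean ± SE (n=6).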

SMILES: [3H]C(C(=O)O)N(C)C(=O)CN (configuration not stated)
- Drug uptake [1]: 100%
- Drug uptake [2]: 114%
- Drug uptake [3]: 107%
- Drug uptake [4]: 85%
- uptake ratio at 0.5 h, 5 µM (PEPT1 [5]): 100
- Drug uptake [6]: 3.9%
- uptake ratio at 0.5 min, 5 µM (PEPT1 [7]): 61
